{"source": "ChEMBL document CHEMBL4266041", "about": "“Hydroxybiphenylamide GroEL/ES Inhibitors Are Potent Antibacterials against Planktonic and Biofilm Forms of Staphylococcus aureus” (J Med Chem, 2018)"}
{"test_system": "not listed separately", "assay": "Inhibition of refolded MDH (unknown origin) preincubated with Escherichia coli GroEL/GroES for 45 mins in absence of compound followed by compound addition and measured for 20 to 35 mins by spectrometric analysis", "conditions": "not given", "units": {"IC50": "µM"}}
{"smiles": "O=C(Nc1ccc(Sc2nc3ccccc3s2)cc1)c1ccccc1", "IC50": "> 63"}
{"smiles": "COc1ccc(Br)cc1C(=O)Nc1ccc(Sc2nc3ccccc3s2)c(Cl)c1", "IC50": "> 63"}
{"smiles": "O=C(Nc1ccc(Sc2nc3ccccc3s2)cc1)c1cc(Br)cc(Br)c1", "IC50": "> 63"}
{"smiles": "O=C(Nc1cccc(Cl)c1)c1cc(Br)cc(Br)c1", "IC50": "> 63"}
{"smiles": "COc1ccc(Br)cc1C(=O)Nc1ccc(Sc2nc3ccccc3s2)cc1", "IC50": "> 63"}
{"molecular_target": "T1, E. coli GroEL/ES (Escherichia coli, UniProt P0A6F5)", "T1 sequence (P0A6F5 whole entry, looked up)": "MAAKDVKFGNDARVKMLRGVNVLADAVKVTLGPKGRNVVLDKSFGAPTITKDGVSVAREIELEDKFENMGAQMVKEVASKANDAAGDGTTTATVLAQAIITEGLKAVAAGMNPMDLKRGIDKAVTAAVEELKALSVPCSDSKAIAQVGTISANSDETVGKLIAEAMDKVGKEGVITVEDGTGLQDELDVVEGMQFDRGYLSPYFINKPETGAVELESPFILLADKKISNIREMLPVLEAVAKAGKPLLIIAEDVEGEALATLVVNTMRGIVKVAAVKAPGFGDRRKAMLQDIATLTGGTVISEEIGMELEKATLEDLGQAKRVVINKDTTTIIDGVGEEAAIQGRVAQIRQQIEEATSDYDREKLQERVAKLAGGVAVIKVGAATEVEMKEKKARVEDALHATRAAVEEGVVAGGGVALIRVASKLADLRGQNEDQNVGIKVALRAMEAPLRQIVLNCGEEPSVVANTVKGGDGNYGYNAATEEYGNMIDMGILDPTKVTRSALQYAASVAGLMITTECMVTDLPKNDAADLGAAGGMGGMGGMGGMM", "assay": "Inhibition of Escherichia coli GroEL expressed in Escherichia coli DH5alpha/Escherichia coli GroES expressed in Escherichia coli BL21 (DE3) assessed as reduction in GroEL/GroES-mediated denatured rhodanese refolding after 45 mins by spectrometric analysis", "conditions": "not given", "how_it_was_run": "(§1)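 Uses E. coli GroEL/ES with a denatured MDH or rhodanese reporter. GroEL first forms a binary complex with the denatured reporter. Refolding is started by adding ATP and GroES, then reporter enzyme activity is read. DMSO is the negative control. IC50 values from replicate curves are log-averaged after ROUT outlier screening.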", "units": {"IC50": "µM"}}
{"smiles": "O=C(Nc1ccc(Sc2nc3ccccc3s2)cc1)c1ccccc1", "IC50": "> 100"}
{"smiles": "COc1ccc(Br)cc1C(=O)Nc1ccc(Sc2nc3ccccc3s2)c(Cl)c1", "IC50": "> 100"}
{"smiles": "O=C(Nc1ccc(Sc2nc3ccccc3s2)cc1)c1cc(Br)cc(Br)c1", "IC50": "> 100"}
{"smiles": "O=C(Nc1cccc(Cl)c1)c1cc(Br)cc(Br)c1", "IC50": "> 100"}
{"smiles": "COc1ccc(Br)cc1C(=O)Nc1ccc(Sc2nc3ccccc3s2)cc1", "IC50": "> 100"}
{"molecular_target": "T2, Thiosulfate sulfurtransferase (Homo sapiens, UniProt Q16762)", "T2 sequence (Q16762 whole entry)": "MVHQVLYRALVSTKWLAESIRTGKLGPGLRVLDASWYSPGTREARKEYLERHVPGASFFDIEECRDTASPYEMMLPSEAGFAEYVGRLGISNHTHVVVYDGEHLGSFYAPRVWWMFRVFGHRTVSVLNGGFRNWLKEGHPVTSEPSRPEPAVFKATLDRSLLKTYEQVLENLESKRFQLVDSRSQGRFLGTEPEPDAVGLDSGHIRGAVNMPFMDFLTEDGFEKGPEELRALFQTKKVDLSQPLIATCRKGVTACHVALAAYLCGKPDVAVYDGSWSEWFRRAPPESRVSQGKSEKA", "assay": "Inhibition of refolded rhodanese (unknown origin) preincubated with Escherichia coli GroEL/GroES for 60 mins in absence of compound followed by compound addition by spectrometric analysis", "conditions": "not given", "units": {"IC50": "µM"}}
{"smiles": "O=C(Nc1ccc(Sc2nc3ccccc3s2)cc1)c1ccccc1", "IC50": "> 100"}
{"smiles": "COc1ccc(Br)cc1C(=O)Nc1ccc(Sc2nc3ccccc3s2)c(Cl)c1", "IC50": "> 100"}
{"smiles": "O=C(Nc1ccc(Sc2nc3ccccc3s2)cc1)c1cc(Br)cc(Br)c1", "IC50": "> 100"}
{"smiles": "O=C(Nc1cccc(Cl)c1)c1cc(Br)cc(Br)c1", "IC50": "> 100"}
{"smiles": "COc1ccc(Br)cc1C(=O)Nc1ccc(Sc2nc3ccccc3s2)cc1", "IC50": "> 100"}
{"test_system": "Klebsiella pneumoniae", "assay": "Antibacterial activity against Klebsiella pneumoniae ATCC 13883 after 6 to 8 hrs by bacterial proliferation assay", "format": "functional, organism-based", "conditions": "not given", "how_it_was_run": "(§2)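 Bacterial growth inhibition in liquid culture. The highest concentration tested was 100 µM. The mean was back-calculated from the average log value. Values above the top concentration were set 0.1 log unit higher.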", "units": {"EC50": "µM"}}
{"smiles": "O=C(Nc1ccc(Sc2nc3ccccc3s2)cc1)c1ccccc1", "EC50": "> 100"}
{"smiles": "COc1ccc(Br)cc1C(=O)Nc1ccc(Sc2nc3ccccc3s2)c(Cl)c1", "EC50": "> 100"}
{"smiles": "O=C(Nc1ccc(Sc2nc3ccccc3s2)cc1)c1cc(Br)cc(Br)c1", "EC50": "> 100"}
{"smiles": "O=C(Nc1cccc(Cl)c1)c1cc(Br)cc(Br)c1", "EC50": "> 100"}
{"smiles": "COc1ccc(Br)cc1C(=O)Nc1ccc(Sc2nc3ccccc3s2)cc1", "EC50": "> 100"}
{"test_system": "HEK293", "assay": "Cytotoxicity against HEK293 cells assessed as reduction in cell viability after 48 hrs by Alamar Blue reporter assay", "conditions": "human, hek293, 48 h", "units": {"CC50": "µM"}}
{"smiles": "O=C(Nc1ccc(Sc2nc3ccccc3s2)cc1)c1ccccc1", "CC50": "> 100"}
{"smiles": "COc1ccc(Br)cc1C(=O)Nc1ccc(Sc2nc3ccccc3s2)c(Cl)c1", "CC50": "> 100"}
{"smiles": "O=C(Nc1ccc(Sc2nc3ccccc3s2)cc1)c1cc(Br)cc(Br)c1", "CC50": "> 100"}
{"smiles": "O=C(Nc1cccc(Cl)c1)c1cc(Br)cc(Br)c1", "CC50": 53}
{"smiles": "COc1ccc(Br)cc1C(=O)Nc1ccc(Sc2nc3ccccc3s2)cc1", "CC50": "> 100"}
{"test_system": "Staphylococcus aureus", "assay": "Antibacterial activity against Staphylococcus aureus ATCC 25923 after 6 to 8 hrs by bacterial proliferation assay", "format": "functional, organism-based", "conditions": "not given", "units": {"EC50": "µM"}}
{"smiles": "O=C(Nc1ccc(Sc2nc3ccccc3s2)cc1)c1ccccc1", "EC50": "> 100"}
{"smiles": "COc1ccc(Br)cc1C(=O)Nc1ccc(Sc2nc3ccccc3s2)c(Cl)c1", "EC50": "> 100"}
{"smiles": "O=C(Nc1ccc(Sc2nc3ccccc3s2)cc1)c1cc(Br)cc(Br)c1", "EC50": "> 100"}
{"smiles": "O=C(Nc1cccc(Cl)c1)c1cc(Br)cc(Br)c1", "EC50": 14}
{"smiles": "COc1ccc(Br)cc1C(=O)Nc1ccc(Sc2nc3ccccc3s2)cc1", "EC50": "> 100"}
{"test_system": "Enterococcus faecium", "assay": "Antibacterial activity against Enterococcus faecium ATCC 19434 after 24 hrs by bacterial proliferation assay", "format": "functional, organism-based", "conditions": "ATCC 19434, 24 h", "units": {"EC50": "µM"}}
{"smiles": "O=C(Nc1ccc(Sc2nc3ccccc3s2)cc1)c1ccccc1", "EC50": "> 100"}
{"smiles": "COc1ccc(Br)cc1C(=O)Nc1ccc(Sc2nc3ccccc3s2)c(Cl)c1", "EC50": "> 100"}
{"smiles": "O=C(Nc1ccc(Sc2nc3ccccc3s2)cc1)c1cc(Br)cc(Br)c1", "EC50": "> 100"}
{"smiles": "O=C(Nc1cccc(Cl)c1)c1cc(Br)cc(Br)c1", "EC50": "> 100"}
{"smiles": "COc1ccc(Br)cc1C(=O)Nc1ccc(Sc2nc3ccccc3s2)cc1", "EC50": "> 100"}
{"test_system": "Staphylococcus aureus", "assay": "Antibacterial activity against methicillin-resistant Staphylococcus aureus ATCC BAA-44 after 6 to 8 hrs by bacterial proliferation assay", "format": "functional, organism-based", "conditions": "Staphylococcus aureus, ATCC BAA-44", "units": {"EC50": "µM"}}
{"smiles": "O=C(Nc1ccc(Sc2nc3ccccc3s2)cc1)c1ccccc1", "EC50": "> 100"}
{"smiles": "COc1ccc(Br)cc1C(=O)Nc1ccc(Sc2nc3ccccc3s2)c(Cl)c1", "EC50": "> 100"}
{"smiles": "O=C(Nc1ccc(Sc2nc3ccccc3s2)cc1)c1cc(Br)cc(Br)c1", "EC50": "> 100"}
{"smiles": "O=C(Nc1cccc(Cl)c1)c1cc(Br)cc(Br)c1", "EC50": 12}
{"smiles": "COc1ccc(Br)cc1C(=O)Nc1ccc(Sc2nc3ccccc3s2)cc1", "EC50": "> 100"}
{"test_system": "Enterobacter cloacae", "assay": "Antibacterial activity against Enterobacter cloacae subsp. cloacae ATCC 13047 after 24 hrs by bacterial proliferation assay", "format": "functional, organism-based", "conditions": "subsp. cloacae ATCC 13047, 24 h", "how_it_was_run": "as §2", "units": {"EC50": "µM"}}
{"smiles": "O=C(Nc1ccc(Sc2nc3ccccc3s2)cc1)c1ccccc1", "EC50": "> 100"}
{"smiles": "COc1ccc(Br)cc1C(=O)Nc1ccc(Sc2nc3ccccc3s2)c(Cl)c1", "EC50": "> 100"}
{"smiles": "O=C(Nc1ccc(Sc2nc3ccccc3s2)cc1)c1cc(Br)cc(Br)c1", "EC50": "> 100"}
{"smiles": "O=C(Nc1cccc(Cl)c1)c1cc(Br)cc(Br)c1", "EC50": "> 100"}
{"smiles": "COc1ccc(Br)cc1C(=O)Nc1ccc(Sc2nc3ccccc3s2)cc1", "EC50": "> 100"}
{"molecular_target": "HSP60/HSP10 (Homo sapiens, UniProt P10809)", "sequence (P10809 whole entry)": "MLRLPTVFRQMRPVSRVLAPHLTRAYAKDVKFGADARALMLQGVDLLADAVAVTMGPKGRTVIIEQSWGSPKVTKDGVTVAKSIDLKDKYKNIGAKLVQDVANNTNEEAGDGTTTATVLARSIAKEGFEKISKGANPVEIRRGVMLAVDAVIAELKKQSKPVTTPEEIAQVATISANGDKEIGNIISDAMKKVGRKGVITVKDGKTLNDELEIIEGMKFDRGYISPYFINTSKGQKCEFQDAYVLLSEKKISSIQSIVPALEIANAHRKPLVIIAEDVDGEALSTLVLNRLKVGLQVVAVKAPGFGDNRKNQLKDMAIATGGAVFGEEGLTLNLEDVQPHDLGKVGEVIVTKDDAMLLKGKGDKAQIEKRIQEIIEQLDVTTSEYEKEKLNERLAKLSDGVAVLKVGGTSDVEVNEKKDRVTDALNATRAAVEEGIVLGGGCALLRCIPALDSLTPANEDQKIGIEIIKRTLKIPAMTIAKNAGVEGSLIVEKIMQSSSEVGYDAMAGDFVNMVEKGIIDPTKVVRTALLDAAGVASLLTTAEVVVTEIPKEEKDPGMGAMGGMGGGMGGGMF", "sequence (P61604 whole entry, further chain)": "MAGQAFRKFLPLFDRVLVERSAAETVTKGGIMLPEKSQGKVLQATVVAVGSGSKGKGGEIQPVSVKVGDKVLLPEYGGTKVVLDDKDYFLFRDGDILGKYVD", "assay": "Inhibition of human N-terminal octa-His-tagged HSP60 expressed in Escherichia coli Rosetta(DE3) pLysS/human HSP10 expressed in Escherichia coli Rosetta(DE3) assessed as reduction in HSP60/HSP10-mediated denatured MDH refolding after 40 to 60 mins by spectrometric analysis", "conditions": "not given", "how_it_was_run": "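Human HSP60/10 refolding of denatured MDH, run the same way as the GroEL/ES-dMDH assay. A binary complex of chaperonin and denatured MDH is formed, and refolding is started with ATP and HSP10. MDH activity is the read-out. DMSO is the negative control. IC50 values from replicate curves are log-averaged after ROUT outlier screening.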", "units": {"IC50": "µM"}}
{"smiles": "O=C(Nc1ccc(Sc2nc3ccccc3s2)cc1)c1ccccc1", "IC50": "> 100"}
{"smiles": "COc1ccc(Br)cc1C(=O)Nc1ccc(Sc2nc3ccccc3s2)c(Cl)c1", "IC50": "> 100"}
{"smiles": "O=C(Nc1ccc(Sc2nc3ccccc3s2)cc1)c1cc(Br)cc(Br)c1", "IC50": "> 100"}
{"smiles": "O=C(Nc1cccc(Cl)c1)c1cc(Br)cc(Br)c1", "IC50": "> 100"}
{"smiles": "COc1ccc(Br)cc1C(=O)Nc1ccc(Sc2nc3ccccc3s2)cc1", "IC50": "> 100"}
{"test_system": "Acinetobacter baumannii", "assay": "Antibacterial activity against Acinetobacter baumannii ATCC 19606 after 24 hrs by bacterial proliferation assay", "format": "functional, organism-based", "conditions": "ATCC 19606 = CIP 70.34 = JCM 6841, 24 h", "how_it_was_run": "as §2", "units": {"EC50": "µM"}}
{"smiles": "O=C(Nc1ccc(Sc2nc3ccccc3s2)cc1)c1ccccc1", "EC50": "> 100"}
{"smiles": "COc1ccc(Br)cc1C(=O)Nc1ccc(Sc2nc3ccccc3s2)c(Cl)c1", "EC50": "> 100"}
{"smiles": "O=C(Nc1ccc(Sc2nc3ccccc3s2)cc1)c1cc(Br)cc(Br)c1", "EC50": "> 100"}
{"smiles": "O=C(Nc1cccc(Cl)c1)c1cc(Br)cc(Br)c1", "EC50": "> 100"}
{"smiles": "COc1ccc(Br)cc1C(=O)Nc1ccc(Sc2nc3ccccc3s2)cc1", "EC50": "> 100"}
{"molecular_target": "T1, E. coli GroEL/ES", "assay": "Inhibition of Escherichia coli GroEL expressed in Escherichia coli DH5alpha/Escherichia coli GroES expressed in Escherichia coli BL21 (DE3) assessed as reduction in GroEL/GroES-mediated denatured MDH refolding after 20 to 40 mins by spectrometric analysis", "conditions": "not given", "how_it_was_run": "as §1", "units": {"IC50": "µM"}}
{"smiles": "O=C(Nc1ccc(Sc2nc3ccccc3s2)cc1)c1ccccc1", "IC50": "> 100"}
{"smiles": "COc1ccc(Br)cc1C(=O)Nc1ccc(Sc2nc3ccccc3s2)c(Cl)c1", "IC50": "> 100"}
{"smiles": "O=C(Nc1ccc(Sc2nc3ccccc3s2)cc1)c1cc(Br)cc(Br)c1", "IC50": "> 100"}
{"smiles": "O=C(Nc1cccc(Cl)c1)c1cc(Br)cc(Br)c1", "IC50": "> 100"}
{"smiles": "COc1ccc(Br)cc1C(=O)Nc1ccc(Sc2nc3ccccc3s2)cc1", "IC50": "> 100"}
{"test_system": "Pseudomonas aeruginosa", "assay": "Antibacterial activity against Pseudomonas aeruginosa ATCC 10145 after 24 hrs by bacterial proliferation assay", "format": "functional, organism-based", "conditions": "ATCC 10145, 24 h", "how_it_was_run": "as §2", "units": {"EC50": "µM"}}
{"smiles": "O=C(Nc1ccc(Sc2nc3ccccc3s2)cc1)c1ccccc1", "EC50": "> 100"}
{"smiles": "COc1ccc(Br)cc1C(=O)Nc1ccc(Sc2nc3ccccc3s2)c(Cl)c1", "EC50": "> 100"}
{"smiles": "O=C(Nc1ccc(Sc2nc3ccccc3s2)cc1)c1cc(Br)cc(Br)c1", "EC50": "> 100"}
{"smiles": "O=C(Nc1cccc(Cl)c1)c1cc(Br)cc(Br)c1", "EC50": "> 100"}
{"smiles": "COc1ccc(Br)cc1C(=O)Nc1ccc(Sc2nc3ccccc3s2)cc1", "EC50": "> 100"}
{"test_system": "not listed separately", "assay": "Cytotoxicity against human THLE3 cells assessed as reduction in cell viability after 48 hrs by Alamar Blue reporter assay", "conditions": "48 h", "units": {"CC50": "µM"}}
{"smiles": "O=C(Nc1ccc(Sc2nc3ccccc3s2)cc1)c1ccccc1", "CC50": "> 100"}
{"smiles": "COc1ccc(Br)cc1C(=O)Nc1ccc(Sc2nc3ccccc3s2)c(Cl)c1", "CC50": "> 100"}
{"smiles": "O=C(Nc1ccc(Sc2nc3ccccc3s2)cc1)c1cc(Br)cc(Br)c1", "CC50": "> 100"}
{"smiles": "O=C(Nc1cccc(Cl)c1)c1cc(Br)cc(Br)c1", "CC50": 45}
{"smiles": "COc1ccc(Br)cc1C(=O)Nc1ccc(Sc2nc3ccccc3s2)cc1", "CC50": "> 100"}
